Assay results reported in ChEMBL document CHEMBL4627349, “Synthesis and evaluation of the performance of a small molecule library based on diverse tropane-related scaffolds” (Bioorg Med Chem, 2020).
The source made the active and inactive calls.

How the values were obtained:
Plasmodium falciparum = experiment: Antiplasmodial activity against chloroquine-sensitive Plasmodium falciparum NF54 by lactate dehydrogenase assay; format: functional, organism-based
In short: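 Dose-response format against chloroquine-susceptible NF54 parasites, with lactate dehydrogenase activity as the parasite-viability marker.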

C3H 10T1/2 = experiment: Inhibition of Hedgehog signaling pathway in mouse C3H10T1/2 cells assessed as reduction in osteoblast differentiation at 10 uM measured after 96 hrs by alkaline phosphatase CDP-star substrate based luminescence assay relative to control; format: cell-based
In short: (§1)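 Single-concentration primary screen at 10 µM in an osteoblast differentiation assay for Hedgehog signalling inhibition, with cell viability monitored alongside. Hits were defined as at least 50% inhibition of signalling with <20% impact on cell viability.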

[1] = Cytotoxicity against mouse C3H10T1/2 cells assessed as effect on cell viability at 10 uM relative to control; format: cell-based, C3H 10T1/2; settings: read-out: Activity; in short: as §1
[2] = Inhibition of Hedgehog signaling pathway in mouse C3H10T1/2 cells assessed as reduction in osteoblast differentiation measured after 96 hrs by alkaline phosphatase CDP-star substrate based luminescence assay; format: cell-based; settings: C3H 10T1/2, 96 h

Row | SMILES | Activity (Plasmodium falciparum) | IC50 (Plasmodium falciparum) [µM] | also measured
1 | CN1C2CC(S(C)(=O)=O)C1Cc1cccnc12 (centres undefined) | Active |  | 
2 | CS(=O)(=O)C1CC2c3c(c4ccccc4n3CC#N)CC1N2Cc1ccccc1 (centres undefined) |  |  | inhibition (C3H 10T1/2): > 50%; viability at 10 µM [1]: < 20%; EC50 [2]: 4.2 µM
3 | CN1C2CC(S(C)(=O)=O)C1C1CN(c3ccccn3)CC1C2O (centres undefined) |  | 5.4 | 
4 | CS(=O)(=O)C1CC2c3c(c4ccccc4n3S(C)(=O)=O)CC1N2Cc1ccccc1 (centres undefined) |  |  | inhibition (C3H 10T1/2): > 50%; viability at 10 µM [1]: < 20%; EC50 [2]: 4.4 µM
5 | CN(Cc1ccc(OC(F)(F)F)cc1)C1CCC2C(S(C)(=O)=O)CC1N2C (centres undefined) |  | 5.7 | 
6 | CN1C2CC(S(C)(=O)=O)C1Cc1c(-c3ccccc3)ccnc12 (centres undefined) | Active |  | 
7 | CN1C2CC(S(C)(=O)=O)C1C(c1ccc(F)cc1)CC2OCc1ccc(C#N)cc1 (centres undefined) |  | 5.5 | 
8 | CS(=O)(=O)C1CC2c3ncccc3CC1N2Cc1ccccc1 (centres undefined) | Active |  | 
9 | CN1C2CC(S(=O)(=O)N(C)C)C1Cc1cccnc12 (centres undefined) | Active |  | 
10 | CS(=O)(=O)C1CC2C(=O)c3n[nH]c(C(=O)O)c3C1N2Cc1ccccc1 (centres undefined) |  | 5.4 | 
